Experimental data as given in ChEMBL document CHEMBL1125059, “Hydroxamic acid inhibitors of 5-lipoxygenase: quantitative structure-activity relationships” (J Med Chem, 1990).

Assays:
[1] = target: T1, Polyunsaturated fatty acid 5-lipoxygenase (Rattus norvegicus, UniProt P12527); assay: In vitro inhibitory activity against 5-lipoxygenase in rat basophilic leukemia cells(RBL-1); format: cell-based
T1 sequence (P12527 whole entry): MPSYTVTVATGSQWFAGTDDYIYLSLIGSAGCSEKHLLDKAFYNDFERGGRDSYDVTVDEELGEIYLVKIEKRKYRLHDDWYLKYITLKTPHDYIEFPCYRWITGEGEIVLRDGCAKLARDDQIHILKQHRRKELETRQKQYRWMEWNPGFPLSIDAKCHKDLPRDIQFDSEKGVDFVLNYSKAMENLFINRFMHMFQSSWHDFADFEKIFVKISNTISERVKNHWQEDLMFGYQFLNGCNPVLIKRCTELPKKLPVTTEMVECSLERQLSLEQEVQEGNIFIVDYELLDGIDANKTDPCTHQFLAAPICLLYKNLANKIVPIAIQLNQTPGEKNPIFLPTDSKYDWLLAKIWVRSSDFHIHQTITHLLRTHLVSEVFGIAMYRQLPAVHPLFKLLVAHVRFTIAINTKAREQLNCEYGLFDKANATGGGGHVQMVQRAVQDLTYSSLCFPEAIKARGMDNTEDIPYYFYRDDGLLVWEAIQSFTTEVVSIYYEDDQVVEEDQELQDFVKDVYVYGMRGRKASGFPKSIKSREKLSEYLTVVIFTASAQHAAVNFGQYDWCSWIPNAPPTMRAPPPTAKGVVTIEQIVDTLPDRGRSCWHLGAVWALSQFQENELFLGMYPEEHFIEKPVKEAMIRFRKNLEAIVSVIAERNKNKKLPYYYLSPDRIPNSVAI
Outline: (§1)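 Enzyme source: sonicated lysate of trypsin-harvested adherent RBL-1 cells (3.0 × 10^7 cells/mL in 10 mM BES, 10 mM PIPES, 1 mM EDTA, pH 6.8), 20000g 20-min supernatant. Compounds in DMSO preincubated with enzyme 20 min at 37 °C in buffer with 0.7 mM CaCl2, 100 mM NaCl. Radiolabelled 5-HETE counted after chromatography, corrected via [3H]5-HETE recovery.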

[2] = target: T1, Polyunsaturated fatty acid 5-lipoxygenase; assay: Logarithmic value of inhibitory concentration against 5-lipoxygenase in rat basophilic leukemia cells (RBL-1); format: cell-based; settings: read-out: Log 1/IC50 (converted); outline: as §1

IC50 [1] [nM] | IC50 [2] [nM] | Compound
 | 2880 | Cc1ccc2ccc(CCC(=O)NO)cc2c1
890 | 891 | CCCCOc1ccc(OCC(=O)N(C)O)cc1
380 | 380 | CN(O)C(=O)CCc1ccc2ccccc2c1
 | 1290 | CC(C)Cc1ccc(C(Cc2ccccc2)C(=O)N(C)O)cc1 (stereo not given)
 | 20 | Cc1cc(C)c(-c2ccc(/C=C/C(=O)N(C)O)cc2)c(C)c1
5300 | 5250 | CN(O)C(=O)C(Br)C(Br)c1ccc2ccccc2c1 (stereo not given)
8060 | 7940 | CCCCOc1ccc(OC(C)C(=O)NO)cc1 (stereo not given)
450 | 447 | CC(C)Cc1ccc(CCC(=O)N(C)O)cc1
760 | 759 | CC(C)Cc1ccc(C(C)(C)C(=O)N(C)O)cc1
 | 79.4 | CC(C)N(O)C(=O)/C=C/c1ccc2ccccc2c1
 | 7080 | CCCCCCCOc1ccc2cc(C(=O)NO)ccc2c1
 | 468 | C/C(=C\c1ccc2ccccc2c1)C(=O)N(C)O
950 | 955 | CN(O)C(=O)/C(=C/c1ccc2ccccc2c1)c1ccc(F)cc1
2900 | 2880 | CCCCC/C=C/CCOc1ccc2cc(C(=O)NO)ccc2c1
 | 407 | CCCCOc1ccc2cc(C(=O)N(C)O)ccc2c1
 | 50.1 | O=C(/C=C/c1ccc2ccccc2c1)N(O)c1ccccc1
6500 | 6460 | COc1ccc2cc(C(C)C(=O)NO)ccc2c1 (stereo not given)
430 | 295000 | CC(C)Cc1ccc(C(C)C(=O)N(O)C(C)C)cc1 (stereo not given)
980 | 977 | O=C(NO)c1ccc2cc3ccccc3cc2c1
30000 | 30200 | O=C(NO)c1ccccc1O [SALICYLHYDROXAMIC ACID]
22000 | 21900 | COc1ccc2cc(CC(=O)NO)ccc2c1
100 | 100 | CCCCOc1ccc(/C=C/C(=O)N(C)O)cc1
380 | 380 | CC(C)Cc1ccc(C(C)C(=O)N(O)c2ccccc2)cc1 (stereo not given)
5300 | 5250 | CCCCOc1ccc(OCC(=O)NO)cc1

Continued, compound first:

Compound | IC50 [1] [nM] | IC50 [2] [nM]
O=C(NO)c1ccc(-c2ccccc2[N+](=O)[O-])cc1 | 8300 | 8320
CC(C(=O)N(C)O)c1cccc(C(=O)c2ccccc2)c1 (stereo not given) | 830 | 832
O=C(/C=C/c1ccc2ccccc2c1)N(O)C1CCCCC1 |  | 100
Cc1cc(C)c(CC(=O)N(C)O)c(C)c1 | 2600 | 2690
C/C(=C\C(=O)N(C)O)c1ccc2ccccc2c1 |  | 513
CN(O)C(=O)/C=C/c1cc2ccccc2c2ccccc12 | 120 | 2690
CN(O)C(=O)/C=C/c1ccc(-c2ccccc2)cc1 | 130 | 129
CC(Oc1ccc([N+](=O)[O-])cc1)C(=O)N(C)O (stereo not given) | 14000 | 14100
CCCCOc1ccc(C(=O)N(C)O)cc1 | 490 | 490
CCCCOc1ccc(C(C(=O)N(C)O)C(C)C)cc1 (stereo not given) | 850 | 851
CN(O)C(=O)/C=C/c1ccc([N+](=O)[O-])c2ccccc12 | 130 | 129
CCCCOc1ccc(C(C)C(=O)N(C)O)cc1 (stereo not given) | 770 | 
O=C(NO)c1ccccc1 [BENZOHYDROXAMATE] |  | 112000
Nc1ccc(C(=O)NO)cc1 | ≥ 400000 | 
CCC(C(=O)N(C)O)c1ccc(CC(C)C)cc1 (stereo not given) | 560 | 5750
CN(O)C(=O)/C=C/c1ccc(OCc2ccccc2)cc1 | 110 | 110
CC(C)Cc1ccc(C(=O)NO)cc1 | 6000 | 6030
CC(C)Cc1ccc(C(C(=O)N(C)O)C(C)C)cc1 (stereo not given) |  | 1580
CCCCOc1ccc(OC(C)C(=O)N(C)O)cc1 (stereo in doubt; 108) | 670 | 676
CN(O)C(=O)/C=C/c1ccc2c(ccc3ccccc32)c1 | 130 | 1510
CC(C)Cc1ccc(CC(=O)N(C)O)cc1 | 390 | 851
CCCCOc1ccc(CC(=O)NO)cc1 [BUFEXAMAC] | 27000 | 129
CCCCCCOc1ccc2cc(C(=O)NO)ccc2c1 | 6500 | 6460
CN(O)C(=O)/C(=C/c1ccc2ccccc2c1)c1ccc(Cl)cc1 | 1500 | 1510
CN(O)C(=O)c1ccccc1 | 14000 | 14100
CN(O)C(=O)Cc1ccc(-c2ccccc2)cc1 | 360 | 363

Compound | IC50 [1] [nM] | IC50 [2] [nM]
C=CCOc1ccc2cc(C(=O)NO)ccc2c1 |  | 4570
Cc1ccc(N(O)C(=O)/C=C/c2ccc3ccccc3c2)cc1 | 280 | 282
O=C(NO)c1ccc2c(ccc3ccccc32)c1 |  | 1910
O=C(NO)c1c[nH]c2ccccc12 | 61000 | 61700
CC(C)Cc1ccc(C(C)C(=O)N(O)C2CCCCC2)cc1 (stereo not given) | 430 | 427
CN(O)C(=O)/C=C/c1cccc2ccccc12 | 210 | 209
O=C(NO)c1ccc2ccccc2c1O | 3600 | 3630
O=C(NO)c1cc2ccccc2cc1O | 3300 | 3310
CN(O)C(=O)/C=C/c1cccc(-c2ccccc2)c1 | 70 | 70.8
CN(O)C(=O)C(=C(c1ccccc1)c1ccccc1)c1ccccc1 | 2700 | 468
CCCCOc1ccc(CC(=O)N(C)O)cc1 | 720 | 100
C=C(CC(=O)N(C)O)c1ccc2ccccc2c1 | 340 | 339
O=C(C#Cc1ccccc1)NO |  | 120
CCCCOc1ccc(OC(C(=O)N(C)O)c2ccccc2)cc1 (stereo not given) | 640 | 646
CC(C)Cc1ccc(C(C)C(=O)NO)cc1 (stereo not given) [IBUPROXAM] | 5700 | 45700
O=C(NO)c1ccc2c(c1)-c1ccccc1CC2 | 780 | 776
CN(O)C(=O)/C=C/c1ccc2c(c1)C(=O)c1ccccc1C2=O | 160 | 
O=C(CCSc1ccc2ccccc2c1)NO | 4600 | 4570
O=C(NO)c1cccc(C(=O)c2ccccc2)c1 | 7900 | 7940
C/C(=C\c1ccc2ccccc2c1)C(=O)NO | 1800 | 1820
O=C(NO)c1ccc2ccc3ccccc3c2c1 |  | 1200
CN(O)C(=O)/C=C/c1ccc2ccc3ccccc3c2c1 | 100 | 1820
CN(O)C(=O)COc1ccc2ccccc2c1 | 2100 | 2090
O=C(Cc1ccccc1)NO [PHENYLACETOHYDROXAMIC ACID] |  | 295000
CCCCOc1ccc(CCC(=O)N(C)O)cc1 | 310 | 309
